Data set [1] concerns Enterococcus faecalis. Kind of data set: Antibacterial activity against Enterococcus faecalis ATCC 29212 assessed as reduction in bacterial growth after 18 hrs by CLSI based broth microdilution assay. It is filed as functional. In short, it runs like this: (§1)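 CLSI broth microdilution for MIC (with MBC) in polypropylene microtiter plates, inoculum ~5 × 10^5 CFU/mL. Run independently on three occasions. The reported MIC is the lowest concentration on which all three biological replicates agreed.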
In general terms: Broth dilution looks for growth in wells or tubes with falling amounts of substance.

Data set [2] has as its system Aspergillus fumigatus. Kind of data set: Antifungal activity against Aspergillus fumigatus SVB-F136 assessed as fungal growth inhibition after 48 hrs by CLSI protocol based microbroth dilution method. The class given is functional. In short, it runs like this:
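Filamentous fungus tested by CLSI broth microdilution with final inoculum 0.4 × 10^4 to 5 × 10^4 CFU/mL. Three independent biological replicates; MIC is the lowest concentration at which all three agreed.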

Data set [3] can be described thus: Cytotoxicity against NHDF cells assessed as reduction in cell viability measured after 24 hrs by MTT assay. As to conditions: human, read-out: LD50. It is filed as toxicity, cell-based. In short, it runs like this:
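Adherent normal human dermal fibroblasts were read by MTT against a DMSO vehicle control. Viability is expressed as percent of untreated controls. At least three independent biological replicates were run, with each concentration in technical duplicate.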
In general terms: Formazan colour is commonly taken as a measure of viable cells.

The subject of data set [4] is Staphylococcus aureus. Kind of data set: Antibacterial activity against Staphylococcus aureus ATCC 25923 assessed as reduction in bacterial growth after 18 hrs by CLSI based broth microdilution assay. It is filed as functional. A digest of the protocol:
as §1

Data set [5] has as its system Staphylococcus aureus. The experiment in a line: Antibacterial activity against methicillin-resistant Staphylococcus aureus USA 300 assessed as reduction in bacterial growth after 18 hrs by CLSI based broth microdilution assay. It is filed as functional. A digest of the protocol:
as §1

Data set [6] has as its system Streptococcus pneumoniae. Kind of data set: Antibacterial activity against Streptococcus pneumoniae ATCC 49619 assessed as reduction in bacterial growth after 18 hrs by CLSI based broth microdilution assay. The class given is functional.
For data set [7], the system named is Streptococcus pyogenes. Kind of data set: Antibacterial activity against macrolide- and tetracycline-resistant Streptococcus pyogenes HKU16 assessed as reduction in bacterial growth after 18 hrs by CLSI based broth microdilution assay. It is filed as functional. In short, it runs like this: as §1
For data set [8], the system named is Escherichia coli. Kind of data set: Antibacterial activity against Escherichia coli ATCC 25922 assessed as reduction in bacterial growth after 18 hrs by CLSI based broth microdilution assay. It is filed as functional. In short, it runs like this:
as §1

The test system of data set [9] is Escherichia coli. The experiment in a line: Antibacterial activity against multi-drug resistant Escherichia coli MS8345 assessed as reduction in bacterial growth after 18 hrs by CLSI based broth microdilution assay. It is filed as functional. A digest of the protocol: as §1
Data set [10] deals with Klebsiella pneumoniae. Kind of data set: Antibacterial activity against Klebsiella pneumoniae MS6671 assessed as reduction in bacterial growth after 18 hrs by CLSI based broth microdilution assay. The class given is functional.
In data set [11] the test system is Acinetobacter baumannii. The experiment in a line: Antibacterial activity against Acinetobacter baumannii ATCC 19606 assessed as reduction in bacterial growth after 18 hrs by CLSI based broth microdilution assay. The class given is functional.
For data set [12], the system named is Acinetobacter baumannii. Kind of data set: Antibacterial activity against multi-drug resistant Acinetobacter baumannii AB5075 assessed as reduction in bacterial growth after 18 hrs by CLSI based broth microdilution assay. The class given is functional. A digest of the protocol:
as §1

In data set [13] the test system is Pseudomonas aeruginosa. Kind of data set: Antibacterial activity against Pseudomonas aeruginosa SVB-B9 assessed as reduction in bacterial growth after 18 hrs by CLSI based broth microdilution assay. The class given is functional.
Data set [14] relates to Candida albicans. The experiment in a line: Antifungal activity against Candida albicans SC5314 assessed as reduction in fungal growth incubated for 48 hrs by CLSI based broth microdilution assay. The class given is functional. In short, it runs like this:
(§2)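 Yeast susceptibility by CLSI broth microdilution (M27), final inoculum 0.5 × 10^3 to 2.5 × 10^3 CFU/mL. Run independently on three occasions; MIC reported as the lowest concentration giving agreement across all three biological replicates.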

Data set [15] deals with Cyberlindnera jadinii. The experiment in a line: Antifungal activity against Candida utilis SVB-Y1 assessed as reduction in fungal growth after 48 hrs by CLSI based broth microdilution assay. The class given is functional. As to conditions: Williopsis jadinii. In short, it runs like this: as §2
For data set [16], the system named is Enterococcus faecium. The experiment in a line: Antibacterial activity against vancomycin-resistant Enterococcus faecium RBWH1 assessed as reduction in bacterial growth after 18 hrs by CLSI based broth microdilution assay. As to conditions: RBWH1, 18 h.

In brackets after ≈: the same amount, converted by molar mass. Where a SMILES comes first, the peptide text is derived from it. Bridges are numbered along the chain shown (N, C = ends). [ ]: non-standard residue; d: D form. The star is where a group is joined. X1 = CC[C@H](C)CCCCC(=O)*; Dab = NCC[C@H](N)C(=O)O Bounds are passed on as bounds.

As to `N=C(N)NCCC[C@@H]1C(=O)N(Cc2ccc(-c3ccccc3)cc2)[C@@H](CCCNC(=N)N)C(=O)N1Cc1ccc(-c2ccccc2)cc1`, the MIC (usually the lowest concentration found to suppress growth) in [1] came out at 16 µM (≈ 10.3 µg/mL); in data set [2], 64 µM (≈ 41.3 µg/mL); in data set [4], 4 µM (≈ 2.58 µg/mL); in data set [5] it was 4 µM (≈ 2.58 µg/mL); in data set [6], 16 µM (≈ 10.3 µg/mL); in data set [7], 16 µM (≈ 10.3 µg/mL). In addition, the minimum inhibitory concentration (MIC) was 64 µM (≈ 41.3 µg/mL) in [8]; above 64 µM in [9]; above 64 µM in data set [10]; above 64 µM in data set [11]; above 64 µM in data set [12]; 64 µM (≈ 41.3 µg/mL) in data set [13]. The MIC amounted to 8 µM (≈ 5.16 µg/mL) in data set [14], 2 µM (≈ 1.29 µg/mL) in data set [15] and 8 µM (≈ 5.16 µg/mL) in [16]. The CC50 at 24 h in [3] was 175 µM.

In the case of `N=C(N)NCCC[C@H]1C(=O)N(Cc2ccc(-c3ccccc3)cc2)[C@@H](CCCNC(=N)N)C(=O)N1Cc1ccc(-c2ccccc2)cc1`, the MIC is 2 µM (≈ 1.29 µg/mL) in data set [1]; 8 µM (≈ 5.16 µg/mL) in data set [2]; 4 µM (≈ 2.58 µg/mL) in [4]; 4 µM (≈ 2.58 µg/mL) in data set [5]; 8 µM (≈ 5.16 µg/mL) in [6]; 8 µM (≈ 5.16 µg/mL) in data set [7]. Also, the minimum inhibitory concentration (MIC) was determined as 8 µM (≈ 5.16 µg/mL) in [8]; 8 µM (≈ 5.16 µg/mL) in data set [9]; 32 µM (≈ 20.6 µg/mL) in data set [10]; 64 µM (≈ 41.3 µg/mL) in data set [11]; 16 µM (≈ 10.3 µg/mL) in data set [12]; 8 µM (≈ 5.16 µg/mL) in [13]. Besides, the minimal inhibitory concentration (MIC) in data set [14] was 4 µM (≈ 2.58 µg/mL); in data set [15], 4 µM (≈ 2.58 µg/mL); in data set [16], 8 µM (≈ 5.16 µg/mL). For the same compound, the CC50 at 24 h in data set [3] was 63 µM.

Regarding `N=C(N)NCCC[C@H]1C(=O)N(Cc2ccccc2)[C@@H](CCCNC(=N)N)C(=O)N1Cc1ccccc1`, the minimal inhibitory concentration (MIC) is above 64 µM in [1]; above 64 µM in data set [2]; above 64 µM in data set [4]; above 64 µM in [5]; above 64 µM in data set [6]; 64 µM (≈ 31.5 µg/mL) in data set [7]. Also, the minimal inhibitory concentration (MIC) in data set [8], in data set [9], in [10], in [11], in data set [12] and in data set [13] was above 64 µM throughout. In addition, the minimal inhibitory concentration (MIC) in [14], in data set [15] and in [16] was above 64 µM in each case. The CC50 at 24 h in data set [3] was above 512 µM.

With `N=C(N)NCCC[C@@H]1C(=O)N(Cc2ccc(-c3ccccc3)cc2)[C@H](CCCNC(=N)N)C(=O)N1Cc1ccc(-c2ccccc2)cc1`, the minimum inhibitory concentration (MIC) was found to be 4 µM (≈ 2.58 µg/mL) in data set [1]; 8 µM (≈ 5.16 µg/mL) in data set [2]; 4 µM (≈ 2.58 µg/mL) in [4]; 4 µM (≈ 2.58 µg/mL) in data set [5]; 8 µM (≈ 5.16 µg/mL) in data set [6]; 8 µM (≈ 5.16 µg/mL) in data set [7]. Also, the minimum inhibitory concentration (MIC) in data set [8] stood at 8 µM (≈ 5.16 µg/mL); in data set [9], 16 µM (≈ 10.3 µg/mL); in data set [10], 64 µM (≈ 41.3 µg/mL); in [11], 64 µM (≈ 41.3 µg/mL); in [12] it was 32 µM (≈ 20.6 µg/mL); in data set [13], 8 µM (≈ 5.16 µg/mL). Moreover, the minimum inhibitory concentration (MIC) is 2 µM (≈ 1.29 µg/mL) in data set [14], 4 µM (≈ 2.58 µg/mL) in data set [15] and 4 µM (≈ 2.58 µg/mL) in [16]. Besides, in data set [3], the CC50 at 24 h came to 99 µM.

`NCCC[C@H]1C(=O)N(Cc2ccc(-c3ccccc3)cc2)[C@@H](CCCN)C(=O)N1Cc1ccc(-c2ccccc2)cc1`: the MIC in [1] turned out to be 8 µM (≈ 4.49 µg/mL); in data set [2], 32 µM (≈ 17.9 µg/mL); in [4], 4 µM (≈ 2.24 µg/mL); in data set [5], 4 µM (≈ 2.24 µg/mL); in data set [6], 8 µM (≈ 4.49 µg/mL); in data set [7], 8 µM (≈ 4.49 µg/mL). Moreover, the MIC stood at 16 µM (≈ 8.97 µg/mL) in [8]; 16 µM (≈ 8.97 µg/mL) in data set [9]; 8 µM (≈ 4.49 µg/mL) in data set [10]; 64 µM (≈ 35.9 µg/mL) in data set [11]; 32 µM (≈ 17.9 µg/mL) in [12]; 64 µM (≈ 35.9 µg/mL) in data set [14]. For the same compound, the MIC in data set [15] was found to be 32 µM (≈ 17.9 µg/mL); in data set [16] it was 8 µM (≈ 4.49 µg/mL). In addition, the CC50 at 24 h in data set [3] is 30 µM.

Consider `CC[C@H](C)CCCCC(=O)N[C@@H](CCN)C(=O)N[C@H](C(=O)N[C@@H](CCN)C(=O)N[C@H]1CCNC(=O)[C@H]([C@@H](C)O)NC(=O)[C@H](CCN)NC(=O)[C@H](CCN)NC(=O)[C@H](CC(C)C)NC(=O)[C@@H](Cc2ccccc2)NC(=O)[C@H](CCN)NC1=O)[C@@H](C)O` (X1-[Dab]T[Dab][Dab][Dab][dF]L[Dab][Dab]T; lactam 4-C), for which the minimum inhibitory concentration (MIC) in data set [1] was determined as 8 µM (≈ 9.63 µg/mL); in data set [4], 64 µM (≈ 77 µg/mL); in data set [5], 32 µM (≈ 38.5 µg/mL); in data set [6] it was 8 µM (≈ 9.63 µg/mL); in data set [7], 32 µM (≈ 38.5 µg/mL); in data set [8] it was 0.25 µM (≈ 0.301 µg/mL). Also, the MIC in [9] was 4 µM (≈ 4.81 µg/mL); in data set [10], 16 µM (≈ 19.3 µg/mL); in data set [11], 1 µM (≈ 1.2 µg/mL); in data set [12], 0.25 µM (≈ 0.301 µg/mL); in data set [16], above 64 µM. Further, the CC50 at 24 h in data set [3] was above 512 µM.

Regarding `CC1(C)S[C@@H]2[C@H](NC(=O)[C@H](N)c3ccc(O)cc3)C(=O)N2[C@H]1C(=O)O` [AMOXICILLIN], the MIC in [1] is 8 µM (≈ 2.92 µg/mL); in [4], 1 µM (≈ 0.365 µg/mL); in data set [5], above 64 µM; in [6] it was 0.5 µM (≈ 0.183 µg/mL); in [7] it was 0.25 µM (≈ 0.0914 µg/mL); in data set [8] it was 16 µM (≈ 5.85 µg/mL). The values for the MIC in [13] and in data set [16] were above 64 µM and 64 µM (≈ 23.4 µg/mL), respectively. Further, in [3], the CC50 at 24 h was above 512 µM.

As for `C[C@@H]1[C@H](O)[C@@H](C)/C=C/C=C/C=C/C=C/C=C/C=C/C=C/[C@H](O[C@@H]2O[C@H](C)[C@@H](O)[C@H](N)[C@@H]2O)C[C@@H]2O[C@](O)(C[C@@H](O)C[C@@H](O)[C@H](O)CC[C@@H](O)C[C@@H](O)CC(=O)O[C@H]1C)C[C@H](O)[C@H]2C(=O)O` [AMPHOTERICIN B], the results for the MIC in [2], in [14] and in [15] were 4 µM (≈ 3.7 µg/mL), 1 µM (≈ 0.924 µg/mL) and 2 µM (≈ 1.85 µg/mL), respectively.

For the origin of these results see ChEMBL document CHEMBL5038678, “Stereochemical Effects on the Antimicrobial Properties of Tetrasubstituted 2,5-Diketopiperazines” (ACS Med Chem Lett, 2022).
